The source made the active and inactive calls. The calls are words filed in the database; no cut-off is given here.
Tests used:
[1] = target: T1, Proteasome subunit beta type-10 (Homo sapiens) (UniProt P40306); assay: Inhibition of MECL1 in human PBMC at 500 nM by ELISA
T1 sequence (whole entry): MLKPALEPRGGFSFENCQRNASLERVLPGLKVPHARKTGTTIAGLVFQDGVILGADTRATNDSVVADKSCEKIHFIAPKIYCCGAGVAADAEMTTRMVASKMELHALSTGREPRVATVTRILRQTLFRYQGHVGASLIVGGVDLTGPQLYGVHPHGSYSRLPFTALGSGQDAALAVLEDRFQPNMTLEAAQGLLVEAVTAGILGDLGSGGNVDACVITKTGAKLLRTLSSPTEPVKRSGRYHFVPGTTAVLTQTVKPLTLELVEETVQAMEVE
Method in brief: (§1)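 Cryopreserved healthy-donor human PBMC in RPMI 1640 with 5% heat-inactivated FBS, exposed to compound (0.1% DMSO final) for 1 h at 37 °C, 5% CO2, then washed. Subunit-specific active-site occupancy read by ProCISE: biotinylated active-site probe binding, denaturation, streptavidin capture, subunit-specific antibody and HRP chemiluminescence. Signal normalized to protein and expressed relative to DMSO controls.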

[2] = Clearance in Balb/c mouse at 2 mg/kg, iv; assay type: ADME, organism-based; conditions: in vivo
Method in brief: (§2)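 Female BALB/c mice aged 7−8 weeks, given 2 mg/kg iv in 25% PEG300/WFI. Cardiac blood taken at 2, 5, 10, 20, 30, 60 and 120 min postdose into sodium heparin and processed to plasma (n = 3/time point). Proteins precipitated with acetonitrile; drug measured by LC−MS/MS. Noncompartmental analysis of mean concentrations at nominal times and target doses.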

Mus musculus [3] = assay: In vivo inhibition of proteosome beta 5 in Balb/c mouse kidney at 5 mg/kg, iv followed by dosing repeat on day 6, 8, 11, 13 and 15 and measured on 1 hr post last dose; assay type: functional, organism-based
Method in brief: (§3)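 BALB/c mice dosed iv bolus in 10% sulfobutyl ether−β-cyclodextrin/10 mM sodium citrate pH 3.5; tissues taken 1 h after administration. Splenocytes strained and red cells lysed; kidney frozen, then bead-homogenized. Hypotonic lysate (20 mM Tris pH 8, 5 mM EDTA) at 1 mg/mL (spleen) or 5 mg/mL (kidney) run in the ProCISE active-site ELISA. Background-subtracted, protein-normalized activity relative to vehicle animals; n = 3.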

PBMC [4] = assay: Antiinflammatory activity in human PBMC assessed as reduction in LPS-stimulated p40 subunit of […] expression at 500 nM preincubated for 1 hr followed by LPS stimulation measured after 24 hrs by ELISA; assay type: functional, cell-based
Method in brief: (§4)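 Cryopreserved healthy-donor PBMC in RPMI 1640 with 5% heat-inactivated FBS, 250 000 cells/well. Compound (0.1% DMSO final) for 1 h at 37 °C, 5% CO2, then 4 washes with medium. Stimulated with 1 μg/mL LPS for 24 h; supernatant TNFα, IL-6 and IL-12/23p40 by electrochemiluminescent immunoassay. Mean level relative to DMSO controls, n = 6.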

PBMC [5] = assay: Antiinflammatory activity in human PBMC assessed as reduction in anti-CD3/CD28 antibody-stimulated TNF-alpha expression at 500 nM preincubated for 1 hr followed by anti-CD3/CD28 antibody stimulation measured after 24 hrs by ELISA; assay type: functional, cell-based
Method in brief: (§5)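 Healthy-donor PBMC, thawed from cryopreservation, 250 000 cells/well in RPMI 1640/5% FBS. Pretreated 1 h at 37 °C with compound alone or combined (0.1% DMSO final), washed 4 times, then stimulated 24 h with anti-CD3 and anti-CD28 antibodies. TNFα and IFNγ in supernatants by electrochemiluminescent ELISA; expressed relative to DMSO-treated controls (n = 6).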

[6] = Half life in Balb/c mouse at 2 mg/kg, iv; assay type: ADME, organism-based; conditions: in vivo; method in brief: as §2
PBMC [7] = assay: Antiinflammatory activity in human PBMC assessed as reduction in anti-CD3/CD28 antibody-stimulated IFN-gamma expression at 500 nM preincubated for 1 hr followed by anti-CD3/CD28 antibody stimulation measured after 24 hrs by ELISA; assay type: functional, cell-based; method in brief: as §5
Mus musculus [8] = assay: Antiarthritic activity in type 2 collagen antibody/LPS induced Balb/c mouse assessed as reduction in disease burden at 5 mg/kg, iv followed by dosing repeat on day 6, 8, 11, 13 and 15 and measured until day 18; assay type: functional, organism-based
Method in brief: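 CAIA in 7−8 week old female BALB/c mice on breeder chow. Induced with 1.75 mg of a 5-antibody anti-type II collagen cocktail iv on day 0, then 25 μg LPS ip on day 3. Dosed as single iv boluses in 10% (w/v) sulfobutyl ether−β-cyclodextrin/10 mM sodium citrate (pH 3.5); vehicle-treated group included.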

[9] = Toxicity in Balb/c mouse assessed as effect on cage-side observations at 5 mg/kg, iv followed by dosing repeat on day 6, 8, 11, 13 and 15 and measured until day 18; assay type: organism-based; conditions: in vivo
Mus musculus [10] = assay: In vivo inhibition of LMP2 in Balb/c mouse splenocytes at 5 mg/kg, iv followed by dosing repeat on day 6, 8, 11, 13 and 15 and measured on 1 hr post last dose; assay type: functional, organism-based; method in brief: as §3
PBMC [11] = assay: Antiinflammatory activity in human PBMC assessed as reduction in LPS-stimulated IL-6 expression at 500 nM preincubated for 1 hr followed by LPS stimulation measured after 24 hrs by ELISA; assay type: functional, cell-based; method in brief: as §4
[12] = target: T2, Proteasome subunit beta type-8 (Homo sapiens) (UniProt P28062); assay: Inhibition of LMP7 in human PBMC at 500 nM by ELISA; method in brief: as §1
T2 sequence (whole entry): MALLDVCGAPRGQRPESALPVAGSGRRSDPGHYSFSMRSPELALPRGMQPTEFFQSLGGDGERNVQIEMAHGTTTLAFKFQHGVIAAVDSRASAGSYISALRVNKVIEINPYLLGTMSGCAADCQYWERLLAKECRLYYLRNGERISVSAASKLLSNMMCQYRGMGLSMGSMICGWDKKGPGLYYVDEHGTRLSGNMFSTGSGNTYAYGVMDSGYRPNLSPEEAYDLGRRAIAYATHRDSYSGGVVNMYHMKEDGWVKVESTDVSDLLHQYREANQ

PBMC [13] = assay: Cytotoxicity in human PBMC assessed as reduction in cell viability at 500 nM relative to control; assay type: cell-based; conditions: 0.5 µM
Mus musculus [14] = assay: In vivo inhibition of LMP7 in Balb/c mouse splenocytes at 5 mg/kg, iv followed by dosing repeat on day 6, 8, 11, 13 and 15 and measured on 1 hr post last dose; assay type: functional, organism-based; method in brief: as §3
[15] = target: T3, Proteasome subunit beta type-9 (Homo sapiens) (UniProt P28065); conditions: 500 nM
T3 sequence (whole entry): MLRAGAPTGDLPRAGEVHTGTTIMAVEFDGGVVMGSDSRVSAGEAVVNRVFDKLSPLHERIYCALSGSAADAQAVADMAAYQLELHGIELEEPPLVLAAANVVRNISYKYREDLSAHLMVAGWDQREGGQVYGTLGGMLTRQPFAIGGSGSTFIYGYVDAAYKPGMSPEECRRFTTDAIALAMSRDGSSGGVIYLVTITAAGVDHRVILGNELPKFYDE

Mus musculus [16] = assay: In vivo inhibition of MECL-1 in Balb/c mouse splenocytes at 5 mg/kg, iv followed by dosing repeat on day 6, 8, 11, 13 and 15 and measured on 1 hr post last dose; assay type: functional, organism-based; method in brief: as §3
PBMC [17] = assay: Antiinflammatory activity in human PBMC assessed as reduction in LPS-stimulated TNF-alpha expression at 500 nM preincubated for 1 hr followed by LPS stimulation measured after 24 hrs by ELISA; assay type: functional, cell-based; method in brief: as §4
[18] = Toxicity in Balb/c mouse assessed as change in body weight at 5 mg/kg, iv followed by dosing repeat on day 6, 8, 11, 13 and 15 and measured until day 18; assay type: organism-based; conditions: in vivo

- inhibition [1]: Active
- clearance [2]: > 73 mL/min/kg
- half-life [6]: < 7 min
- inhibition [12]: Active
- inhibition [15]: Active
Compound: C[C@]1(C(=O)[C@H](Cc2ccccc2)NC(=O)[C@H](CO)NC(=O)c2cccc(=O)[nH]2)CO1
- inhibition (Mus musculus [3]): Active
- Activity (PBMC [4]): inactive
- Activity (PBMC [5]): inactive
- Activity (PBMC [7]): inactive
- Activity (Mus musculus [8]): inactive
- Activity [9]: Non-Toxic
- inhibition (Mus musculus [10]): Active
- Activity (PBMC [11]): inactive
- Activity (PBMC [13]): 30%
- inhibition (Mus musculus [14]): Active
- inhibition (Mus musculus [16]): Active
- Activity (PBMC [17]): inactive
- Activity [18]: Non-Toxic
